# Compound activity (PubChem BioAssay)
# TAAR1 agonist = agonists of human TAAR1; Q96RJ0; CHO RD-HGA16 TAAR1, Fluo-8 calcium fluorescence; vehicle wells 0%, saturating PEA agonist 100%; activation, % at 3 µM; 0.99% of 360,000 active;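 active = activation above the mean activation of all test compounds in the run plus 3 SD, cut at about 38% in these data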
#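 test system = CHO RD-HGA16 cells carrying human TAAR1 plus Gα16 | schedule = 17-24 h seeding, 75 min 37 °C dye, 30 min RT | compound dosing = 3 µM single concentration | control set = DMSO and PEA EC100 | replicates = n 1 | signal = Fluo-8 fluorescence, 5 s baseline then 140 s kinetic read | measure = percent activation vs PEA EC100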
# GalR3 antagonist = blocks the human galanin receptor 3; O60755; HEK293 GalR3-CNG cAMP membrane potential fluorescence; galR3 body fused to GalR1 C-terminus; inhibition, % at 3 µM; 0.44% of 360,000 active; AID 651719;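 active = inhibition above the screen-wide average plus 3 SD, cut at about 13% in these data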;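 note: forskolin and galanin both at EC90 stimulate the cells; cAMP rise reported by CNG channel membrane potential dye signal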
# Target sequence (O60755 1-299 limits assumed): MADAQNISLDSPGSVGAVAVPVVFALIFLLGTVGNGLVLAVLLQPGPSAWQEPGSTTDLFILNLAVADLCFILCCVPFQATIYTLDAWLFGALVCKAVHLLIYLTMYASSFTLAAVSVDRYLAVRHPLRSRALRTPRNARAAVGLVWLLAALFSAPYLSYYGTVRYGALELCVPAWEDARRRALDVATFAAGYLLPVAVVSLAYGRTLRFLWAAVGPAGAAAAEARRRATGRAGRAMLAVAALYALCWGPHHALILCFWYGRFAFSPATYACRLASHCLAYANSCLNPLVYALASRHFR
# CHO parental Ca = signal in parental CHO cells, OX1R antagonist counter-screen; parental CHO-K1, ATP-induced calcium, Fluo-8 fluorescence; inhibition, % at 5.6 µM; 0.63% of 330,000 active;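 active = inhibition above that plate's mean sample inhibition plus 3 SD, cut at about 26% in these data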
#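 material = parental CHO cells | also added = ATP as calcium-mobilizing challenge | dosing = single point at 5.6 µM | detection = intracellular calcium via Fluo-8 no-wash fluorescent dye | read-out = % inhibition | benchmarks = low control ATP plus DMSO, high control DMSO only | repeats = one well per compound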
# TAAR1 antag = antagonists of human TAAR1; Q96RJ0; CHO RD-HGA16 TAAR1, Fluo-8 calcium fluorescence, antagonist; inhibition, % at 3 µM; 1.5% of 360,000 active; AID 624466;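 active = inhibition above a per-plate cutoff, the mean inhibition of test compounds on that plate plus 3 SD, cut at about 49% in these data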
#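 Test system: RD-HGA16 CHO cells with stable hTAAR1 and Gα16 / Probe or stimulus: EC80 β-phenethylamine stimulus / Times: seeding 17-24 h prior, 75-min 37 °C, 30-min RT dye loading / Detection: Fluo-8 calcium-sensitive fluorescence / Read-out basis: % inhibition scaled between DMSO and EC80 PEA controls / Repeats: singlicate, one well per test compound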
# OX1R antag-1 = blocks the human orexin 1 receptor; OX1R-expressing cells, FRET antagonist read-out; inhibition, % at 6.6 µM; 1.8% of 330,000 active; AID 485270; in the data active = inhibition mostly above about 38%, no sharp cut-off; inactive = mostly below about 40%
# Target sequence (O43613 whole entry, looked up): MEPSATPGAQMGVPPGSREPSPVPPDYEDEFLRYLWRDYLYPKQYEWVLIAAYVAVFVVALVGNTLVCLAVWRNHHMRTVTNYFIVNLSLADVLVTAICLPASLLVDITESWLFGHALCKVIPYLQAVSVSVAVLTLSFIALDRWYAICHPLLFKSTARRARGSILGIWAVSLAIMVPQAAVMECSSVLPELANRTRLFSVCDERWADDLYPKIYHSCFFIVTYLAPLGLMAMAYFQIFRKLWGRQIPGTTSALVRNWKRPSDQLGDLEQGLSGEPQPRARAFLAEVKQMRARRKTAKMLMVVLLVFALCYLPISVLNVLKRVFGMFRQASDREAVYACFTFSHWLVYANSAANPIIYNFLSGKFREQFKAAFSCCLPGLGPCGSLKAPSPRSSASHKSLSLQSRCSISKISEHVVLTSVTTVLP
# OX1R antag-2 = antagonists of human orexin 1 receptor; 0.43% of 330,000 active; inhibition, % at 5 µM; AID 434989; O43613; CHO/OX1R cells, Fluo-8 calcium fluorescence, orexin A;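 active = inhibition above its plate's threshold, mean inhibition of all tested compounds on the plate plus 3 SD, cut at about 37% in these data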
# TAAR1 nonsel count = counter-screen for TAAR1 antagonists: nonselective antagonists; shares compounds with TAAR1 antag; counterscreen cell line, calcium fluorescence, antagonist mode; inhibition, % at 3 µM; 77% of 2,400 active; AID 651780; in the data active = inhibition above about 22%;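 note: CHO-Ga16 host cells stimulated with ATP at an EC80 level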
# TAAR1 antag conf = confirmation of human TAAR1 antagonists. inhibition, % at 3 µM. 40% of 2,400 active. TAAR1-expressing cells, fluorescence antagonist read-out. AID 651785. shares compounds with TAAR1 antag; in the data active = inhibition above about 49%;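 note: CHO-Ga16 host cells challenged with agonist PEA near its EC80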
# Ga16 ag counter = nonselective Ga16 agonism, counter-screen | shares compounds with TAAR1 antag | activation, % at 3 µM | Ga16-expressing cells, calcium fluorescence, agonist counterscreen | 18% of 2,400 active; in the data active = activation above about 12%
# TAAR1 ag counter = counter-screen for human TAAR1 antagonists: TAAR1 agonists | 2% of 2,400 active | hTAAR1 cell line, fluorescence activation, agonist mode | shares compounds with TAAR1 antag | AID 651955 | activation, % at 3 µM; in the data active = activation above about 37%;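 note: CHO cells stably expressing TAAR1 with calcium dye readout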
# A number is an active result; - = inactive; . = no result shown. Rows were chosen to be rich in hits. Some 4.3% of all compounds tested hit in one or more screens of this group.
SMILES,TAAR1 agonist,GalR3 antagonist,CHO parental Ca,TAAR1 antag,OX1R antag-1,OX1R antag-2,TAAR1 nonsel count,TAAR1 antag conf,Ga16 ag counter,TAAR1 ag counter
CCOC(=O)[C@H]1[C@H]2COc3cc(OC)ccc3[C@@H]2N2C(=O)[C@@H](CO)NC(=O)[C@@]12C,.,.,-,.,-,-,.,.,.,.
CCOc1nc2cnccc2n(CC(=O)Nc2c(C)cccc2CC)c1=O,-,-,-,-,-,-,.,.,.,.
COc1ccc(C(=O)Nc2nc(CC(=O)NCc3ccc(F)cc3)cs2)cc1,-,-,-,71.7,-,-,48.3,65.6,14.5,-
CN(Cc1ccccc1)S(=O)(=O)c1ccc(NS(=O)(=O)Cc2ccccc2)cc1,-,-,40.3,55.1,43.5,41.9,35.2,52.4,-,-
CN(C(=O)c1cccc(Nc2ccc(-c3ccc4c(c3)OCCO4)nn2)c1)C1CCCCC1,-,-,-,53.9,-,-,-,-,-,-
CN(C)CC(C(=O)c1ccccc1)c1ccccc1 (configuration not stated),-,-,-,-,-,-,.,.,.,.
Cc1ccc(N2C(=O)c3cccc4cccc(c34)C2=O)cc1,-,-,-,-,-,-,.,.,.,.
O=C(OCCCc1cc2ccccc2c(=O)o1)c1ccccc1C(F)(F)F,-,-,-,-,-,-,.,.,.,.
O=C(Nc1ccccc1)NC1CCCCCCC1,-,-,-,-,-,-,.,.,.,.
CCOC(=O)CN1C(=O)N(CC(=O)OCC)C(c2ccccc2)(c2ccccc2)C1=O,-,-,-,-,-,-,.,.,.,.
COc1cccc2cc(CC(=O)c3cc(C)ccc3C)c(=O)oc12,-,-,-,58,-,-,29,49,-,-
COc1cc(/C=C(/C#N)C(=O)c2c(C)[nH]c3ccccc23)ccc1OCC#N,-,-,-,55.3,-,-,23.8,50.1,19.2,39.7
Cc1ccccc1-c1nc(CS(=O)(=O)CC(=O)N2CCCCC2)c(C)o1,-,-,-,-,-,-,.,.,.,.
O=[N+]([O-])c1cccc(-c2ccc(/C=N/Nc3nc(N4CCCCC4)nc(N4CCCCC4)n3)o2)c1,-,-,-,51.7,-,-,-,-,-,-
C=CCC[C@@H](Cc1ccc(F)cc1)C(=O)OC[C@H](Cc1c[nH]c2ccccc12)NC(=O)[C@H](CC=C)CC(=O)NCCO,-,-,-,75.2,-,-,30.4,-,-,-
Cc1ccc(Sc2ncccc2C(=O)NCc2cc([N+](=O)[O-])ccc2O)cc1C,-,-,.,60.4,.,.,28.9,-,-,-
CCOC(=O)Cn1c(S(=O)(=O)Cc2ccc(Cl)cc2)nc(-c2ccccc2)c1-c1ccccc1,-,-,-,-,-,-,.,.,.,.
O=C(COC(=O)c1ccc(O)cc1O)Nc1cc(-c2ccccc2)nn1-c1ccccc1,-,-,-,72,-,-,35,-,-,-
CCCCc1nc2cc(C(=O)N3CCN(c4cnccn4)CC3)ccc2o1,-,-,-,-,-,-,.,.,.,.
CC1=C(C(=O)N(C(C)C)C(C)C)CC(CC(=O)NC2CC2)C(=O)N1CCCN1CCCC1=O (configuration not stated),-,-,.,-,.,.,.,.,.,.
Cc1ccc(C)c(N2CCN(C(=O)c3ccc(CS(=O)(=O)c4ccccc4C)o3)CC2)c1,-,-,-,64,-,-,37,51,-,-
COc1ccc(/C=N/NC(=O)c2nc(-c3ccccc3)cc(-c3ccccc3)n2)cc1,-,-,-,56.0,-,-,25.2,-,-,-
CCc1ccccc1NC(=O)Cn1nc(C(F)(F)F)c2c1CCC2,-,-,-,-,-,-,.,.,.,.
COc1cc(/C=C/c2nc(-c3ccccc3O)n[nH]2)cc(OC)c1OC,-,-,-,72.4,-,-,21.9,50.6,-,-
CC(C)NC[C@H](O)c1ccc(O)c(O)c1,-,-,-,-,-,-,.,.,.,.
SMILES,TAAR1 agonist,GalR3 antagonist,CHO parental Ca,TAAR1 antag,OX1R antag-1,OX1R antag-2,TAAR1 nonsel count,TAAR1 antag conf,Ga16 ag counter,TAAR1 ag counter
CCC(=O)N(C1=C(NC(C)C)C(=O)c2ccccc2C1=O)C(C)C,-,-,-,-,-,-,.,.,.,.
COc1ccc(COC(=O)CCCN=C2NS(=O)(=O)c3ccccc32)cc1F,-,-,.,-,.,.,.,.,.,.
COc1ccc(CCNC(=O)c2ccc(-c3cccc([N+](=O)[O-])c3)o2)cc1OC,-,-,-,60,-,-,28,-,15,-
O=C(NN1C(=O)/C(=C/c2ccc(O)cc2)SC1=S)c1cccc(O)c1,-,-,-,-,-,-,.,.,.,.
Cc1ccc(Cl)cc1-c1cc(C(=O)NCc2ccc(C(F)(F)F)cc2)[nH]n1,-,-,.,77,.,.,42,66,32,58
Cc1ccccc1OCC(=O)Nc1ccccc1C(=O)NC1CC1,-,-,-,56.5,-,-,23.6,-,-,-
O=C(Cc1c[nH]c2ccccc12)Nc1ccc(Nc2cccnc2)c(-c2ccc(F)c(F)c2)c1,-,-,.,87.3,.,.,42.3,65.2,13.7,-
COC(=O)C1=C(C)N(C)C(=NCc2ccc3c(c2)OCO3)NC1c1ccccc1 (configuration not stated),-,-,.,-,.,.,.,.,.,.
Cc1ccc(C(C(=O)NC2CCCC2)N(Cc2ccc3c(c2)OCO3)C(=O)Cc2cccs2)cc1 (configuration not stated),-,-,-,66.2,-,-,26.2,55.9,-,-
NC(c1cccc(F)c1)c1nc(-c2ccc(Cl)cc2)cs1 (configuration not stated),-,-,.,-,.,.,.,.,.,.
C=CC[C@@H](CC(=O)N[C@H](CO)Cc1ccccc1)C(=O)N[C@H](COC(=O)[C@@H](CC=C)Cc1ccc(F)cc1)Cc1c[nH]c2ccccc12,-,-,-,85.8,-,-,38.1,51.5,-,-
COc1ccc(/C=N/NC(=O)c2nc(-c3ccccc3)cc(-c3ccccc3)n2)cc1O,-,-,-,62.7,-,-,34.8,52.8,-,-
COC(=O)[C@@]12C[C@@H](CC(=O)N3CCN(C(=O)C4CC4)CC3)C(=O)N(Cc3ccc4c(c3)OCO4)C1=CCC(C)(C)C2,-,-,.,-,.,.,.,.,.,.
CCOc1ccc(NC(=O)CN(C)C(=O)C2CC(=O)N(c3cccc(SC)c3)C2)cc1OCC (configuration not stated),-,-,.,-,.,.,.,.,.,.
COc1cccc(C2c3cc4c(cc3OC(C)(N3CCCC3)C2C)OCO4)c1O (configuration not stated),-,-,.,-,.,.,.,.,.,.
COc1ccc(CNC(=O)C(c2cccc(C)c2)N(C(=O)c2csnn2)C2CC2)cc1 (configuration not stated),-,-,-,52.5,-,-,29.9,-,-,-
